Results from ChEMBL document CHEMBL4689842, “EUbOPEN Chemogenomics Library wave 1” (2021).

Tests used:
Format in all cases: toxicity, cell-based
[1] = system: U2OS; assay: Incucyte cell viability with U2OS; details: human, 10 µM, compound concentration 10 uM; further: filed as whole numbers so only -1 and 0 and 1 occur
[2] = system: Fibroblast; assay: Multiplex assay against human fibroblast
Summary of the method: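 Per cents of healthy-nucleus cells form the tubulin, mitochondrial-mass and membrane-permeability phenotype values. Live cells were stained at seeding with Hoechst33342, BioTracker Green Microtubule Cytoskeleton Dye, MitoTracker Red and Annexin V Alexa Fluor 680. After compound addition they were imaged on a CQ1 microscope at 37°C and 5% CO2, and CellPathfinder machine-learning gating split them into Hoechst high-intensity objects or normal cells, normal cells into healthy, pyknosed or fragmented nuclei, and pyknosed cells into mitotic or apoptotic.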

[3] = system: HEK-293T; assay: Incucyte cell viability with HEK293T; details: human, 10 µM, compound concentration 10 uM; further: filed as whole numbers so only -1 and 0 and 1 occur
[4] = system: Fibroblast; assay: Incucyte cell viability with human fibroblast; details: 10 µM, compound concentration 10 uM; further: filed as whole numbers so only -1 and 0 and 1 occur
[5] = 6 h, replicate number 1, timepoint 6 hours
[6] = 12 h, replicate number 1, timepoint 12 hours
[7] = 12 h, replicate number 2, timepoint 12 hours
[8] = 18 h, replicate number 1, timepoint 18 hours
[9] = 24 h, replicate number 1, timepoint 24 hours
[10] = 24 h, replicate number 2, timepoint 24 hours
[11] = 12 h, 1 µM, compound concentration 1 uM, replicate 1
[12] = 12 h, 1 µM, compound concentration 1 uM, replicate 2
[13] = 12 h, 10 µM, compound concentration 10 uM, replicate 1
[14] = 12 h, 10 µM, compound concentration 10 uM, replicate 2
[15] = 24 h, 1 µM, compound concentration 1 uM, replicate 1
[16] = 24 h, 1 µM, compound concentration 1 uM, replicate 2
[17] = 24 h, 10 µM, compound concentration 10 uM, replicate 1
[18] = 24 h, 10 µM, compound concentration 10 uM, replicate 2

c1ccc2oc(-c3csc(C4CCN(Cc5nc6ncccc6[nH]5)CC4)n3)cc2c1
Growth Rate ([1]; 0 h, replicate number 2, timepoint 0 hours): 1
Growth Rate [1, 5]: 0
Growth Rate [1, 6]: 0
Growth Rate [1, 7]: 1
Growth Rate [1, 8]: 0
Growth Rate [1, 9]: 1
Growth Rate [1, 10]: 0
Population Apoptotic (%) [2, 11]: 73%
Population Fragmented Nuclei (%) [2, 11]: 30%
Population Healthy Nuclei (%) [2, 11]: 55%
Population Hoechst High Intensity Objects (%) [2, 11]: 15%
Population Membrane Permeable-Phenotype (%) [2, 11]: 9%
Population Mitochondria Different-Phenotype (%) [2, 11]: 10%
Population Mitotic Cells (%) [2, 11]: 26%
Population Normal (%) [2, 11]: 85%
Population Pyknosed Nuclei (%) [2, 11]: 13%
Population Tubulin-Different-Phenotype (%) [2, 11]: 12%
Total Cell Count [2, 11]: 160
Population Apoptotic (%) [2, 12]: 25%
Population Fragmented Nuclei (%) [2, 12]: 59%
Population Healthy Nuclei (%) [2, 12]: 28%
Population Hoechst High Intensity Objects (%) [2, 12]: 34%
Population Membrane Permeable-Phenotype (%) [2, 12]: 15%
Population Mitochondria Different-Phenotype (%) [2, 12]: 5%
Population Mitotic Cells (%) [2, 12]: 75%
Population Normal (%) [2, 12]: 65%
Population Pyknosed Nuclei (%) [2, 12]: 11%
Population Tubulin-Different-Phenotype (%) [2, 12]: 26%
Total Cell Count [2, 12]: 103
Population Apoptotic (%) [2, 13]: 63%
Population Fragmented Nuclei (%) [2, 13]: 25%
Population Healthy Nuclei (%) [2, 13]: 55%
Population Hoechst High Intensity Objects (%) [2, 13]: 11%
Population Membrane Permeable-Phenotype (%) [2, 13]: 3%
Population Mitochondria Different-Phenotype (%) [2, 13]: 1%
Population Mitotic Cells (%) [2, 13]: 36%
Population Normal (%) [2, 13]: 88%
Population Pyknosed Nuclei (%) [2, 13]: 19%
Population Tubulin-Different-Phenotype (%) [2, 13]: 4%
Total Cell Count [2, 13]: 190
Population Apoptotic (%) [2, 14]: 66%
Population Fragmented Nuclei (%) [2, 14]: 65%
Population Healthy Nuclei (%) [2, 14]: 28%
Population Hoechst High Intensity Objects (%) [2, 14]: 35%
Population Membrane Permeable-Phenotype (%) [2, 14]: 21%
Population Mitochondria Different-Phenotype (%) [2, 14]: 0%
Population Mitotic Cells (%) [2, 14]: 33%
Population Normal (%) [2, 14]: 64%
Population Pyknosed Nuclei (%) [2, 14]: 6%
Population Tubulin-Different-Phenotype (%) [2, 14]: 0%
Total Cell Count [2, 14]: 76
Population Apoptotic (%) [2, 15]: 50%
Population Fragmented Nuclei (%) [2, 15]: 38%
Population Healthy Nuclei (%) [2, 15]: 51%
Population Hoechst High Intensity Objects (%) [2, 15]: 12%
Population Membrane Permeable-Phenotype (%) [2, 15]: 10%
Population Mitochondria Different-Phenotype (%) [2, 15]: 4%
Population Mitotic Cells (%) [2, 15]: 50%
Population Normal (%) [2, 15]: 87%
Population Pyknosed Nuclei (%) [2, 15]: 9%
Population Tubulin-Different-Phenotype (%) [2, 15]: 17%
Total Cell Count [2, 15]: 165
Population Apoptotic (%) [2, 16]: 25%
Population Fragmented Nuclei (%) [2, 16]: 64%
Population Healthy Nuclei (%) [2, 16]: 28%
Population Hoechst High Intensity Objects (%) [2, 16]: 39%
Population Membrane Permeable-Phenotype (%) [2, 16]: 25%
Population Mitochondria Different-Phenotype (%) [2, 16]: 0%
Population Mitotic Cells (%) [2, 16]: 75%
Population Normal (%) [2, 16]: 60%
Population Pyknosed Nuclei (%) [2, 16]: 7%
Population Tubulin-Different-Phenotype (%) [2, 16]: 25%
Total Cell Count [2, 16]: 92
Population Apoptotic (%) [2, 17]: 90%
Population Fragmented Nuclei (%) [2, 17]: 26%
Population Healthy Nuclei (%) [2, 17]: 59%
Population Hoechst High Intensity Objects (%) [2, 17]: 11%
Population Membrane Permeable-Phenotype (%) [2, 17]: 2%
Population Mitochondria Different-Phenotype (%) [2, 17]: 0%
Population Mitotic Cells (%) [2, 17]: 9%
Population Normal (%) [2, 17]: 88%
Population Pyknosed Nuclei (%) [2, 17]: 13%
Population Tubulin-Different-Phenotype (%) [2, 17]: 2%
Total Cell Count [2, 17]: 183
Population Apoptotic (%) [2, 18]: 100%
Population Fragmented Nuclei (%) [2, 18]: 59%
Population Healthy Nuclei (%) [2, 18]: 34%
Population Hoechst High Intensity Objects (%) [2, 18]: 34%
Population Membrane Permeable-Phenotype (%) [2, 18]: 13%
Population Mitochondria Different-Phenotype (%) [2, 18]: 6%
Population Mitotic Cells (%) [2, 18]: 0%
Population Normal (%) [2, 18]: 65%
Population Pyknosed Nuclei (%) [2, 18]: 6%
Population Tubulin-Different-Phenotype (%) [2, 18]: 0%
Total Cell Count [2, 18]: 67
Growth Rate [3, 5]: 0
Growth Rate [3, 6]: 0
Growth Rate [3, 8]: 0
Growth Rate [3, 9]: 0
Growth Rate [4, 5]: 0
Growth Rate [4, 6]: 0
Growth Rate [4, 7]: 1
Growth Rate [4, 8]: 0
Growth Rate ([4]; 18 h, replicate number 2, timepoint 18 hours): 1
Growth Rate [4, 9]: 0
Growth Rate [4, 10]: 1
